Data published in ChEMBL document CHEMBL3108697, “Design of an amide N-glycoside derivative of β-glucogallin: a stable, potent, and specific inhibitor of aldose reductase” (J Med Chem, 2014).
The source made the active and inactive calls. The calls are words filed in the database; no cut-off is given here.

How the values were obtained:
[1] = target: T1, Aldo-keto reductase family 1 member B1 (Homo sapiens, UniProt P15121); assay: Inhibition of human recombinant AKR1B1 expressed in Escherichia coli using DL-glyceraldehyde as substrate after 5 mins by spectrophotometry
Method in brief: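 Enzyme inhibition was tested with recombinant human AKR1B1, using the natural substrate glyceraldehyde.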

[2] = target: T1, Aldo-keto reductase family 1 member B1; assay: Inhibition of human AKR1B1 expressing in PAR40 C57BL6 mouse lens assessed as inhibition of glucose-induced sorbitol accumulation at 25 to 50 uM after 72 hrs by colorimetric assay; conditions: Lens of camera-type eye
Method in brief: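 Lenses were taken from transgenic mice overexpressing human AKR1B1, and from wild-type mice. They were cultured ex vivo with 27.5 mM glucose and given vehicle (H₂O) or compound at 25 and 50 μM for 72 h. Sorbitol accumulation was measured.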

[3] = target: Aldo-keto reductase family 1 member B1 (Mus musculus) (UniProt P45376); assay: Inhibition of AKR1B1 in mouse RAW264.7 cells assessed as inhibition of sorbitol accumulation at 50 uM after 24 hrs by colorimetric assay; format: cell-based
Method in brief: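 Raw264.7 murine macrophages were incubated with compound for 24 h, then harvested. Intracellular sorbitol accumulation served as the read-out of AKR1B1 activity.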

[4] = Stability of the compound in aqueous sulfuric acid solution assessed as compound remaining at 250 uM at pH 0.33 at 80 degC after 6 days by HPLC analysis; format: physicochemical; conditions: read-out: Stability
Method in brief: (§1)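 Compound kept in aqueous sulfuric acid (pH = 0.33) with heating at 80 °C. Intact compound remaining was quantified by HPLC against calibration curves.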

[5] = target: T2, Aldo-keto reductase family 1 member A1 (Homo sapiens) (UniProt P14550); assay: Inhibition of AKR1A1 (unknown origin) using DL-glyceraldehyde as substrate at 15 uM after 5 mins by spectrophotometry
T2 sequence (whole entry): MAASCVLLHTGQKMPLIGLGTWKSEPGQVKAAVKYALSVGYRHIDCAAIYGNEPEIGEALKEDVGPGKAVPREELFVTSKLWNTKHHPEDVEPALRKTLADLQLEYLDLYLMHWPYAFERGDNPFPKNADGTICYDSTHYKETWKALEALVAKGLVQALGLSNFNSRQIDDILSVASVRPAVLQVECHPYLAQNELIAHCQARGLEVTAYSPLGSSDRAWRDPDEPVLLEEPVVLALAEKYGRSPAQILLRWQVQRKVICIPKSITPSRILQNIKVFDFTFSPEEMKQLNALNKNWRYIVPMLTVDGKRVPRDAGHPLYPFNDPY

[6] = target: Aldo-keto reductase family 1 member B10 (Homo sapiens) (UniProt O60218); assay: Inhibition of AKR1B10 (unknown origin) using DL-glyceraldehyde as substrate at 15 uM after 5 mins by spectrophotometry
[7] = Drug degradation in aqueous sulfuric acid solution at 250 uM at pH 0.33 at 80 degC after 30 mins by HPLC analysis; format: physicochemical; conditions: buffer, pH 0.33, 0.5 h; method in brief: as §1
[8] = Drug degradation in aqueous sulfuric acid solution at 250 uM at pH 0.33 at 80 degC after 15 mins by HPLC analysis; format: physicochemical; conditions: read-out: Drug degradation; method in brief: as §1

Aldo-keto reductase family 1 member B10 (Homo sapiens), sequence (O60218 whole entry, looked up): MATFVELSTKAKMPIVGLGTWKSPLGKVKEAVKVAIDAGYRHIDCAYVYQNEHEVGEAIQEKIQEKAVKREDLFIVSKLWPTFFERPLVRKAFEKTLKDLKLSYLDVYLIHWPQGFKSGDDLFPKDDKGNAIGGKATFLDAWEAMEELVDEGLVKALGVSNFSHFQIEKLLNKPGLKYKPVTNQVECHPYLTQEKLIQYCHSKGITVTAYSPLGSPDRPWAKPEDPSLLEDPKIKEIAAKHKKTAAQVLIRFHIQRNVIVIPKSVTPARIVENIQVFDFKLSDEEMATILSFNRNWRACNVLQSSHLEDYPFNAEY

OC[C@H]1O[C@@H](OCCc2cc(O)c(O)c(O)c2)[C@H](O)[C@@H](O)[C@@H]1O
inhibition [1]: inactive

OC[C@H]1O[C@@H](n2cc(-c3cc(O)c(O)c(O)c3)nn2)[C@H](O)[C@@H](O)[C@@H]1O
inhibition [1]: inactive

OC[C@H]1O[C@@H](OCCCc2cc(O)c(O)c(O)c2)[C@H](O)[C@@H](O)[C@@H]1O
inhibition [1]: inactive

O=C(N[C@@H]1O[C@H](CO)[C@@H](O)[C@H](O)[C@H]1O)c1cc(O)c(O)c(O)c1
inhibition [2]: 80% | inhibition [3]: 50% | remaining at 144 h, 250 µM [4]: 96% | inhibition [5]: inactive | inhibition [6]: inactive | IC50 [1]: 9 µM

O=C(O[C@@H]1O[C@H](CO)[C@@H](O)[C@H](O)[C@H]1O)c1cc(O)c(O)c(O)c1
inhibition [2]: 74% | inhibition [3]: 50% | Stability [7]: Unstable | degraded at 0.25 h, 250 µM [8]: 76% | inhibition [5]: inactive | inhibition [6]: inactive | IC50 [1]: 8 µM

O=C(Cc1cc(O)c(O)c(O)c1)N[C@@H]1O[C@H](CO)[C@@H](O)[C@H](O)[C@H]1O
inhibition [1]: inactive

OC[C@H]1O[C@@H](OCc2cn(Cc3cc(O)c(O)c(O)c3)nn2)[C@H](O)[C@@H](O)[C@@H]1O
inhibition [1]: inactive
